Measurements reported in PubChem BioAssay.
Calls of active or inactive are those of the source.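 Rule for the calls, unless noted: active = inhibition of the reporter signal at or above 50%; inactive = inhibition below 50%.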

How the values were obtained:
[1] = inhibitors of TNFa-induced NFkB p65 translocation, primary screen, imaging, HUVEC, MLSMR starter and 10KST1 sets (AID 438;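 active = inhibition above 20% together with a positive visual image hit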;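 note: compound added about 3h40 before a 20 min TNFalpha stimulation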;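 for inhibition: signal is the nuclear over cytoplasmic p65 intensity ratio per well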); settings: HUVEC TNFa-induced p65 nuclear translocation; cell count: measured here: nuclei count (cytotoxicity indicator), at 2.08 µM; inhibition: at 2 µM, stronger effect = higher value, 0% TNFa-plus-vehicle, 100% no-TNFa wells
[2] = reduction of polyQ htt aggregates in cells – imaging, exon1htt(103Q)mCFP cells, high-content imaging, primary screen (AID 483;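 active = visual image review flags a hit and inhibition of aggregation exceeds 20%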;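 note: compound exposure lasted 3 days before fixation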;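 for nuclei count: percent of the per-plate median nuclei count of sample wells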); settings: exon1htt(103Q)mCFP cell line, aggregate imaging, at 2 µM; inhibition of aggregation: stronger effect = higher value; nuclei count: measured here: cell count, toxicity
[3] = endothelial E-selectin expression blockers – imaging, HUVEC, immunofluorescence, MLSMR starter and 10KST1 sets, primary screen (AID 487;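 active = visually confirmed hit in the image check and inhibition above 20%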;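 for inhibition: signal is fraction of cell area covered by stained E-selectin grains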;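 for nuclei count: 100% = median nuclei count of all wells on the same plate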); settings: HUVEC TNFalpha-induced E-selectin immunofluorescence imaging, at 2 µM; inhibition: stronger effect = higher value; nuclei count: measured here: cell number, toxicity
[4] = molecular target: Voltage-gated potassium channel subunit beta-2 (Rattus norvegicus) (UniProt P62483); test: inhibitors of rat Kvbeta2 reductase activity – biochemical, NADPH fluorescence, primary screen (AID 622;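 active = fluorescence slope higher than the sample average by over 3 SD, cut at about -0.22 in these data, passing the limit was not always enough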;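 note: slope of raw intensity against log time taken from 70 to 1610 s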); settings: recombinant KvBeta, 4-cyanobenzaldehyde reduction, at 10 µM, stronger effect = higher value
[5] = molecular target: Voltage-gated potassium channel subunit beta-2 (Rattus norvegicus) (UniProt P62483); test: enhancers of rat Kvbeta2 NADPH turnover – biochemical, NADPH fluorescence, primary screen (AID 623;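 active = NADPH fluorescence slope more negative than the mean of all samples by about 3 SD, 99.7% confidence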;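 note: fluorescence intensity change per second fitted from 20 to 320 s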); settings: Recombinant KvBeta, NADPH fluorescence decrease slope, 10 min; at 10 µM; stronger effect = lower value
[6] = molecular target: Muscarinic acetylcholine receptor M4 (Homo sapiens) (UniProt P08173); test: M4-linked GIRK flux change, two-sided – cell-based, HEK293 M4/GIRK, thallium flux, BTC-AM, M4 allosteric agonist project, primary screen (AID 625;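 active = fluorescence slope after compound addition differing from the mean of all tested samples at 99.7% confidence, mostly higher but some lower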;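 note: thallium influx through GIRK channels coupled to M4 in HEK293 cells with BTC-AM dye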); settings: at 10 µM, actives lie on both sides
How it was run: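 Assay system: HEK293 cells with M4 receptor and GIRK channels / Controls: carbachol and DMSO controls / Schedule: 1 h dye loading, 2 min kinetic read / Technique: kinetic fluorescence with BTC-AM dye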

[7] = blockers of RIG-like receptor reporter activation – cell-based, Sendai virus stimulus, luciferase, 10K MLSCN set, TLR/RLR signaling modifier project, primary screen (AID 602276;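 active = inhibition at or above 50% at 10 µM; inactive = inhibition below 50%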;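 note: firefly luciferase from ISG56 promoter only with Renilla not read in this screen; 0% = Sendai virus plus DMSO and 100% = medium plus DMSO without virus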); settings: HEK293 RL24 IRF3 luciferase reporter, at 10 µM, stronger effect = higher value
[8] = TLR3 IRF3 reporter activation blockers – cell-based, poly I:C stimulus, luciferase, 10K MLSCN set, primary screen (AID 602277); settings: HEK293-TLR3 RL24 IRF3 luciferase reporter, at 10 µM, stronger effect = higher value

Sequence of Voltage-gated potassium channel subunit beta-2 (Rattus norvegicus) (P62483 whole entry, looked up): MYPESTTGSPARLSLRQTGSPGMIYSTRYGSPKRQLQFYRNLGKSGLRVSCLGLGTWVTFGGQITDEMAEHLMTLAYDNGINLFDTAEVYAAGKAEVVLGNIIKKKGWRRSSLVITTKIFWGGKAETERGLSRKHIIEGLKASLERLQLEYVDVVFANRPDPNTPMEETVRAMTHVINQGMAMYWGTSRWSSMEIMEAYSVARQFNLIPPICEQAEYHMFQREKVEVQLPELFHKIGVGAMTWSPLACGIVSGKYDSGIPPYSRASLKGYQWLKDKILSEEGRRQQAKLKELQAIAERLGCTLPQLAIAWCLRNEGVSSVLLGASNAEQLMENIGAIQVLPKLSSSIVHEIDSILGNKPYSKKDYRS
Sequence of Muscarinic acetylcholine receptor M4 (Homo sapiens) (P08173 whole entry, looked up): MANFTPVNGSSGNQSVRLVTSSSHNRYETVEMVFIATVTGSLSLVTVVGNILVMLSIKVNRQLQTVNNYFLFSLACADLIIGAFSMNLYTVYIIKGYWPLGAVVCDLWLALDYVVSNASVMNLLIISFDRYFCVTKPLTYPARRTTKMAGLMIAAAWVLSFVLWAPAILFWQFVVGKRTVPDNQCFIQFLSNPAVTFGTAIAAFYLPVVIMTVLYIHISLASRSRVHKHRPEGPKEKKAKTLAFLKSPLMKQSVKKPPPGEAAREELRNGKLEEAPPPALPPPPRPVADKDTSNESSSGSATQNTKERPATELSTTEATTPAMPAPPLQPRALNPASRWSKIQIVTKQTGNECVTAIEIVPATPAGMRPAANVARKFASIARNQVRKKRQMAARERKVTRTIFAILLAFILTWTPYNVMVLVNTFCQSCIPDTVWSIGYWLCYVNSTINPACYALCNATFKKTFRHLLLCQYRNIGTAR

Row | Compound | cell count [1] | inhibition [1] | inhibition of aggregation [2] | nuclei count [2] [%] | inhibition [3] | nuclei count [3] [%] | fluorescence slope [4] | NADPH fluorescence slope [5] | fluorescence slope [6] | inhibition [7] | inhibition [8]
1 | Cc1cc2c(s1)c1cnn(CC(=O)NCCc3ccccc3)c(=O)c1n2C | 279 | 17.5% (inactive) | -21.4% (inactive) | 104 | -76.9% (inactive) | 102 | -0.236 (inactive) | -7.6e-06 (inactive) | 0.00662 (inactive) | 15.1% (inactive) | -1.81% (inactive)
2 | O=C(O)CCC(=O)Nc1nc(-c2ccccc2)cs1 | 546 | -24.7% (inactive) | -8.2% (inactive) | 110 | 4.3% (inactive) | 147 | -0.449 (inactive) | 0.00011 (inactive) | 0.00599 (inactive) | 16.3% (inactive) | 23.8% (inactive)
3 | O=S(=O)(NCC(O)COCc1ccco1)c1cccs1 (centres undefined) | 297 | 8% (inactive) | -14.1% (inactive) | 108 | 1.6% (inactive) | 97.5 | -0.587 (inactive) | -3.7e-05 (inactive) | 0.00581 (inactive) | 2.99% (inactive) | 8.32% (inactive)
4 | O=C(Nc1ccc(Cl)c(Cl)c1)Nc1cc(C(=O)N2CCOCC2)ccc1N1CCCCC1 | 580 | -17.7% (inactive) | -5.4% (inactive) | 114 | -44.8% (inactive) | 114 | -0.441 (inactive) | -7.7e-06 (inactive) | 0.00555 (inactive) | 13.7% (inactive) | 13.1% (inactive)
5 | c1ccc2c(-c3nc(C4CCCCC4)no3)cc(-c3ccncc3)nc2c1 | 570 | -12.8% (inactive) | 17.4% (inactive) | 73.3 | 48.8% (inactive) | 58.9 | -0.535 (inactive) | -1.6e-05 (inactive) | 0.00839 (inactive) | 11.5% (inactive) | 1.56% (inactive)
6 | O=C(O)CCCC(=O)Nc1ccc(Br)cc1C(=O)O | 398 | 3.8% (inactive) | -5.6% (inactive) | 108 | 12.5% (inactive) | 103 | -0.57 (inactive) | 2.4e-05 (inactive) | 0.00576 (inactive) | 16.9% (inactive) | 20.6% (inactive)
7 | O=C(/C=N/O)Nc1cccnc1 | 351 | -10.2% (inactive) | 17.5% (inactive) | 86 | 57.2% (inactive) | 98.5 | -0.552 (inactive) | -2.2e-05 (inactive) | 0.00502 (inactive) | 21.9% (inactive) | 26.5% (inactive)
8 | CCOc1ccc2c(c1)sc1nc(C(=O)OC)cc(=O)n12 | 432 | 7.5% (inactive) | -10.2% (inactive) | 109 | -0.5% (inactive) | 108 | -0.175 (inactive) | -1.7e-05 (inactive) | 0.00476 (inactive) | 13.7% (inactive) | 19.3% (inactive)
9 | Cn1c(=O)c2c(nc(N3CCCCC3)n2CCSc2nc3ccccc3o2)n(C)c1=O | 248 | -3.6% (inactive) | 2.8% (inactive) | 71.3 | 28.4% (inactive) | 94.2 | -0.451 (inactive) | 4.5e-05 (inactive) | 0.00597 (inactive) | -13.5% (inactive) | -11.3% (inactive)
10 | O=C(C1CCN(S(=O)(=O)c2ccc(-n3cnnn3)cc2)CC1)N1CCN(c2ccccc2)CC1 | 464 | 4.2% (inactive) | 3.7% (inactive) | 76.8 | -101% (inactive) | 120 | -0.569 (inactive) | -4.3e-05 (inactive) | 0.00595 (inactive) | 18.7% (inactive) | 18.2% (inactive)
11 | COCc1[nH]nc2c1C(C1C=CCCC1)C(C#N)=C(N)O2 (centres undefined) | 463 | 5.7% (inactive) | -1.8% (inactive) | 110 | -76.2% (inactive) | 120 | -0.464 (inactive) | -6.2e-05 (inactive) | 0.00521 (inactive) | 16.7% (inactive) | 31.6% (inactive)
12 | O=C(NC1CC2CCC1C2)C1COc2ccccc2O1 (centres undefined) | 297 | -3.7% (inactive) | 1.9% (inactive) | 89.3 | 18.8% (inactive) | 97.5 | -0.46 (inactive) | -3.9e-05 (inactive) | 0.00453 (inactive) | 0.357% (inactive) | -2.86% (inactive)
13 | CC1(c2ccc(OC(F)F)cc2)NC(=O)N(CC(=O)Nc2ccc3c(c2)OCO3)C1=O (centres undefined) | 404 | -6.6% (inactive) | -11.2% (inactive) | 109 | -7.1% (inactive) | 107 | -0.576 (inactive) | -6.3e-05 (inactive) | 0.00647 (inactive) | -3.26% (inactive) | 2.25% (inactive)
14 | CC1(C)Cc2noc(N)c2C(C)(C)N1O | 762 | -11.6% (inactive) | -36.8% (inactive) | 118 | -81.1% (inactive) | 110 | -0.39 (inactive) | 4.7e-05 (inactive) | 0.00626 (inactive) | 13.8% (inactive) | 22.1% (inactive)
